{"source": "ChEMBL document CHEMBL3044956", "about": "“Nematicidal and antifungal activities of annonaceous acetogenins from Annona squamosa against various plant pathogens” (J Agric Food Chem, 2011)", "format_in_all_cases": "functional", "key": {"[1]": {"system": "Bursaphelenchus xylophilus", "test": "Nematicidal activity against second juvenile stage (J2) of Bursaphelenchus xylophilus assessed as mortality at >0.33 ug/ml after 2 days by microtiter plate assay method (Beneficial crop Pine)", "summary_of_the_method": "(§1)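 Pine wood nematodes reared on B. cinerea mycelia on PDA for 7 days at 28 °C. J2s collected in 0.01% Triton X-100 water and tested in microtiter plates. Compounds in DMSO or MeOH, solvent ≤1%; solvent-only controls. Concentrations 0.004–1 μg/mL. Mortality Abbott-corrected; LC50 by probit. Two runs, three replicates each.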"}, "[2]": {"system": "Bursaphelenchus xylophilus", "test": "Nematicidal activity against second juvenile stage (J2) of Bursaphelenchus xylophilus assessed as mortality after 2 days by microtiter plate assay method (Beneficial crop Pine)", "conditions": "48 h", "summary_of_the_method": "as §1"}, "Meloidogyne incognita [3]": {"system": "Meloidogyne incognita", "test": "Nematicidal activity against second juvenile stage (J2) of Meloidogyne incognita (root-knot nematode) assessed as mortality incubated in the dark at 28 degC after 2 days by light microscopy (benficial crop Tomato)", "conditions": "48 h", "summary_of_the_method": "(§2)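 M. incognita eggs taken from infected tomato roots with hypochlorite and J2s hatched in Baermann funnels at 28 °C. J2s from the first 3 days kept in 0.01% Tween 20 water and used within 24 h. About 100 J2s per well; stock added 1:100 in DMSO or MeOH (≤1%). Plates kept shaking in the dark at 28 °C, scored by microscope at 1, 2 and 3 days. Mortality Abbott-corrected. Two runs, three replicates each.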"}, "Meloidogyne incognita [4]": {"system": "Meloidogyne incognita", "test": "Nematicidal activity against second juvenile stage (J2) of Meloidogyne incognita (root-knot nematode) assessed as mortality incubated in the dark at 28 degC after 1 day by light microscopy (benficial crop Tomato)", "conditions": "24 h", "summary_of_the_method": "as §2"}, "Meloidogyne incognita [5]": {"system": "Meloidogyne incognita", "test": "Nematicidal activity against second juvenile stage (J2) of Meloidogyne incognita (root-knot nematode) assessed as mortality incubated in the dark at 28 degC after 3 days by light microscopy (benficial crop Tomato)", "conditions": "72 h", "summary_of_the_method": "as §2"}, "Phytophthora infestans [6]": {"system": "Phytophthora infestans", "test": "In vivo antifungal activity against Phytophthora infestans zoospores infected tomato seedlings assessed as control of tomato late blight disease development at 2 ug/ml treated 1 day before spore inoculation measured 3 days after inoculation", "summary_of_the_method": "(§3)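 Potted seedlings sprayed to runoff with material dissolved in MeOH and diluted in 0.025% Tween 20 (5% MeOH); controls got the Tween/MeOH solution alone. Inoculated with spores or mycelial suspension 1 day later. Infected leaf or sheath area rated 3–7 days after inoculation; % control = 100(A−B)/A. Randomized complete block design, three replicates, run in duplicate; Tukey HSD.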"}, "Phytophthora infestans [7]": {"system": "Phytophthora infestans", "test": "In vivo antifungal activity against Phytophthora infestans zoospores infected tomato seedlings assessed as control of tomato late blight disease development at 10 ug/ml treated 1 day before spore inoculation measured 3 days after inoculation", "summary_of_the_method": "as §3"}, "Colletotrichum coccodes [8]": {"system": "Colletotrichum coccodes", "test": "In vivo antifungal activity against Colletotrichum coccodes infected red pepper seedlings assessed as control of red pepper anthracnose development at 10 ug/ml treated 1 day before spore inoculation measured 3-7 days after inoculation", "summary_of_the_method": "as §3"}, "Colletotrichum coccodes [9]": {"system": "Colletotrichum coccodes", "test": "In vivo antifungal activity against Colletotrichum coccodes infected red pepper seedlings assessed as control of red pepper anthracnose development at 50 ug/ml treated 1 day before spore inoculation measured 3-7 days after inoculation", "summary_of_the_method": "as §3"}, "Botrytis cinerea [10]": {"system": "Botrytis cinerea", "test": "In vivo antifungal activity against Botryotinia fuckeliana infected in tomato seedlings assessed as control of tomato gray mold disease development at 5 ug/ml treated 1 day before spore inoculation measured 3-7 days after inoculation", "summary_of_the_method": "as §3"}, "Botrytis cinerea [11]": {"system": "Botrytis cinerea", "test": "In vivo antifungal activity against Botryotinia fuckeliana infected in tomato seedlings assessed as control of tomato gray mold disease development at 50 ug/ml treated 1 day before spore inoculation measured 3-7 days after inoculation", "summary_of_the_method": "as §3"}, "Puccinia recondita [12]": {"system": "Puccinia recondita", "test": "In vivo antifungal activity against Puccinia recondita infected wheat seedlings assessed as reduction in wheat leaf rust disease symptoms development at 10 ug/ml treated 1 day before spore inoculation measured 7 days after inoculation", "design": "scale not given: the % may be the effect or the level left", "summary_of_the_method": "as §3"}, "Puccinia recondita [13]": {"system": "Puccinia recondita", "test": "In vivo antifungal activity against Puccinia recondita infected wheat seedlings assessed as reduction in wheat leaf rust disease symptoms development at 2 ug/ml treated 1 day before spore inoculation measured 7 days after inoculation", "design": "scale not given: the % may be the effect or the level left", "summary_of_the_method": "as §3"}, "Rhizoctonia solani [14]": {"system": "Rhizoctonia solani", "test": "In vivo antifungal activity against Rhizoctonia solani infected rice seedlings assessed as control of rice sheath blight disease development at 50 ug/ml treated 1 day before spore inoculation measured 3-7 days after inoculation", "summary_of_the_method": "as §3"}, "Rhizoctonia solani [15]": {"system": "Rhizoctonia solani", "test": "In vivo antifungal activity against Rhizoctonia solani infected rice seedlings assessed as control of rice sheath blight disease development at 5 ug/ml treated 1 day before spore inoculation measured 3-7 days after inoculation", "summary_of_the_method": "as §3"}}, "data": [{"smiles": "CCCCCCCCCC[C@H](O)[C@H]1CC[C@H]([C@H]2CC[C@H]([C@H](O)CCCCCCCCCCCCC3=C[C@H](C)OC3=O)O2)O1", "note": "[BULLANIN]", "values": [{"measurement": "mortality", "setting": "[1]", "result": 100, "unit": "%"}, {"measurement": "LC50", "setting": "[2]", "result": 0.018, "unit": "µg/mL"}]}, {"smiles": "O=C/C=C/c1ccccc1", "note": "[CINNAMALDEHYDE]", "values": [{"measurement": "LC50", "setting": "Meloidogyne incognita [3]", "result": 13.9, "unit": "µg/mL"}, {"measurement": "LC50", "setting": "Meloidogyne incognita [4]", "result": 15.1, "unit": "µg/mL"}, {"measurement": "LC50", "setting": "Meloidogyne incognita [5]", "result": 12.2, "unit": "µg/mL"}]}, {"smiles": "COc1ccc(C(=CC(=O)N2CCOCC2)c2ccc(Cl)cc2)cc1OC", "note": "[DIMETHOMORPH]", "values": [{"measurement": "Activity", "setting": "Phytophthora infestans [6]", "result": 85, "unit": "%"}, {"measurement": "Activity", "setting": "Phytophthora infestans [7]", "result": 100, "unit": "%"}]}, {"smiles": "N#Cc1sc2c(=O)c3ccccc3c(=O)c=2sc1C#N", "note": "[DITHIANON]", "values": [{"measurement": "Activity", "setting": "Colletotrichum coccodes [8]", "result": 20, "unit": "%"}, {"measurement": "Activity", "setting": "Colletotrichum coccodes [9]", "result": 100, "unit": "%"}]}, {"smiles": "N#Cc1c[nH]cc1-c1cccc2c1OC(F)(F)O2", "note": "[FLUDIOXONIL]", "values": [{"measurement": "Activity", "setting": "Botrytis cinerea [10]", "result": 83, "unit": "%"}, {"measurement": "Activity", "setting": "Botrytis cinerea [11]", "result": 100, "unit": "%"}]}, {"smiles": "C[Si](Cn1cncn1)(c1ccc(F)cc1)c1ccc(F)cc1", "note": "[FLUSILAZOLE]", "values": [{"measurement": "Activity", "setting": "Puccinia recondita [12]", "result": 100, "unit": "%"}, {"measurement": "Activity", "setting": "Puccinia recondita [13]", "result": 78, "unit": "%"}]}, {"smiles": "CCCCCCCCCC[C@@H](O)[C@H]1CC[C@H]([C@H]2CC[C@H]([C@H](O)CCCCCCCCCCCCC3=C[C@H](C)OC3=O)O2)O1", "note": "[ISODESAACETYLUVARICIN]", "values": [{"measurement": "mortality", "setting": "[1]", "result": 100, "unit": "%"}, {"measurement": "LC50", "setting": "[2]", "result": 0.024, "unit": "µg/mL"}]}, {"smiles": "OCC1=C[C@H](N[C@H]2C[C@H](CO)[C@@H](O[C@@H]3O[C@H](CO)[C@@H](O)[C@H](O)[C@H]3O)[C@H](O)[C@H]2O)[C@H](O)[C@@H](O)[C@@H]1O", "note": "[VALIDAMYCIN]", "values": [{"measurement": "Activity", "setting": "Rhizoctonia solani [14]", "result": 100, "unit": "%"}, {"measurement": "Activity", "setting": "Rhizoctonia solani [15]", "result": 70, "unit": "%"}]}]}
